Assay results pooled from the literature.
BRAF V600E: Serine/threonine-protein kinase B-raf (BRAF, Homo sapiens, UniProt P15056, V600E)
BRAF: Serine/threonine-protein kinase B-raf (BRAF, Homo sapiens, UniProt P15056)

Compound	target	test	conditions	quantity	value
N#Cc1ccc(NC(=O)Nc2ccccc2)cc1	BRAF V600E	cell-free assay, competition with immobilised ligand	25 µM	remaining binding	100%
COc1ccc2[nH]c3c4[nH]c5ccc(OC)cc5c4c4c(c3c2c1)C(=O)NC4=O	BRAF V600E	binding	1 µM	remaining binding	89%
C=CC(=O)N1CCC[C@@H](n2nc(-c3ccc(Oc4ccccc4)cc3)c3c(N)ncnc32)C1	BRAF	enzyme activity, inhibitor	1 µM	inhibition	51%
Cc1cc2c(C(N)=O)c(N)n(-c3c(C)ccc(O)c3C)c2nc1C	BRAF V600E	binding, competition with immobilised ligand	1 µM	remaining binding	0.75%
C=CC(=O)N1CCC([C@@H]2CCNc3c(C(N)=O)c(-c4ccc(Oc5ccccc5)cc4)nn32)CC1	BRAF V600E	enzyme activity, inhibitor	1 µM	inhibition	0%
Cc1ccc(NC(=O)c2ccnc(C(F)(F)F)c2)cc1-c1cc(OCCO)nc(N2CCOCC2)c1	BRAF V600E	binding	1 µM	remaining binding	0.35%
CO[C@@H]1[C@H](N(C)C(=O)c2ccccc2)C[C@H]2O[C@]1(C)n1c3ccccc3c3c4c(c5c6ccccc6n2c5c31)C(=O)NC4	BRAF	enzyme activity, inhibitor	1 µM	inhibition	6%
C1=C/COCc2cc(ccc2OCCN2CCCC2)Nc2nccc(n2)-c2cccc(c2)COC/1	BRAF V600E	binding	0.1 µM	remaining binding	85%
CCCCC(=O)Nc1ccc(-c2ccc3ncn(CCC)c(=O)c3c2)cn1	BRAF	binding, competition with immobilised ligand	0.5 µM	remaining binding	97%
CC#CC(=O)N1CCC[C@H]1c1nc(-c2ccc(C(=O)Nc3ccccn3)cc2)c2c(N)nccn12	BRAF V600E	enzyme activity, inhibitor	1 µM	inhibition	44%
CN1CCN(C(=O)c2ccc(NC(=O)Nc3ccc(N(C)c4ccnc(Nc5ccc(CS(C)(=O)=O)cc5)n4)cc3)cc2)CC1	BRAF	binding, competition with immobilised ligand	1 µM	remaining binding	89%
COc1ccc2oc(-c3ccc4nc(N)oc4c3)c/c(=N\c3ccccc3NC(=O)CCN)c2c1	BRAF V600E	cell-free assay	1 µM	remaining signal	100%
C#Cc1cnc(Nc2ccnc(CO)c2)nc1Nc1ccccc1S(C)(=O)=NC#N (centres unmarked)	BRAF	cell-free assay	1 µM	remaining signal	92%
C[C@H]1CC[C@H](n2c3cnccc3c3cnc(Nc4ccc5c(n4)CCN(C(=O)CO)C5)nc32)CC1	BRAF	cell-free assay, competition with immobilised ligand	1 µM	remaining binding	74%
